Reference: ChEMBL document CHEMBL4402603, “Structure-Activity Relationship of SPOP Inhibitors against Kidney Cancer” (J Med Chem, 2020)
Active and inactive are the calls of the source. No cut-off for these calls is given here.

Experiments:
U-251 = test: Cytotoxicity against human U251 cells assessed as reduction in cell viability incubated for 72 hrs by MTT assay; assay type: cell-based; conditions: U-251, 72 h
Summary of the method: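 Cells maintained in DMEM/10% FBS at 37 °C, 5% CO2. Cell proliferation quantified by MTT after 72 hr compound exposure, A490 read. Untreated cells = 100%. Mean ± SD, n = 3.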

[1] = target: T1, Speckle-type POZ protein/PTEN (Homo sapiens) (UniProt P60484+O43791); test: Inhibition of SPOP/PTEN interaction in human OS-RC2 cells assessed as increase in SPOP level at 1 to 50 uM incubated for 20 mins by DARTS based Western blot analysis; assay type: cell-based
Summary of the method: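 DARTS. Lysates of 1×10⁶ cells in TNC buffer, 120 μg per tube, incubated with compound at 0, 1, 5, 10 or 50 μM for 20 min at rt. Pronase digestion 10 min at rt (1:1000 for A498, 1:2000 for OS-RC-2), stopped with protease inhibitors, then SPOP western blot. Triplicate experiments.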

HK-2 = test: Cytotoxicity against human HK2 cells assessed as reduction in cell viability incubated for 72 hrs by MTT assay; assay type: cell-based; conditions: HK-2, 72 h
A498 = test: Antiproliferative activity against human A498 cells assessed as reduction in cell viability incubated for 72 hrs by MTT assay; assay type: functional, cell-based; conditions: A498, 72 h
Summary of the method: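 MTT read-out. Cells seeded at 1,000-2,200/well, grown 12 hr at 37 °C before compound, then exposed 72 hr. MTT for 4 hr, formazan dissolved in DMSO, A490 read. Untreated cells = 100% proliferation. IC50 quantitated; mean ± SD, n = 3.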

[2] = target: Speckle-type POZ protein (Homo sapiens) (UniProt O43791); test: Inhibition of SPOP signalling in human OS-RC2 cells assessed as reduction in ERK phosphorylation at 0.5 to 15 uM incubated for 12 hrs by Western blot analysis; assay type: cell-based
Summary of the method: (§1)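 Cells exposed 12 hr to inhibitor at graded concentrations, RIPA lysates normalized by BCA. 12% SDS-PAGE, nitrocellulose transfer, milk block, primary antibody at 4 °C overnight, HRP secondary, ECL. GAPDH loading control.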

[3] = target: T1, Speckle-type POZ protein/PTEN (Homo sapiens); test: Inhibition of SPOP/PTEN interaction in human HEK293T cells assessed as reduction in PTEN level incubated for 8 hrs by Western blot analysis; assay type: cell-based
[4] = Solubility of compound in cell culture medium in presence of 0.2 % DMSO; assay type: physicochemical
Summary of the method: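 Solubility determined in cell culture medium containing 0.2% DMSO.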

[5] = target: Speckle-type POZ protein (Homo sapiens) (UniProt O43791); test: Inhibition of SPOP signalling in human OS-RC2 cells assessed as reduction in AKT phosphorylation at 0.5 to 15 uM incubated for 12 hrs by Western blot analysis; assay type: cell-based; summary of the method: as §1
[6] = target: Speckle-type POZ protein (Homo sapiens) (UniProt O43791); test: Inhibition of SPOP in HEK293T cells assessed as reduction in cell viability incubated for 72 hrs by MTT assay; assay type: cell-based
[7] = target: Speckle-type POZ protein (Homo sapiens) (UniProt O43791); test: Inhibition of SPOP signalling in human OS-RC2 cells assessed as effect of DUSP7 mRNA expression at 1 to 10 uM incubated for 12 hrs by qRT-PCR analysis; assay type: cell-based
[8] = target: Speckle-type POZ protein (Homo sapiens) (UniProt O43791); test: Inhibition of SPOP signalling in human A498 cells assessed as reduction in AKT phosphorylation at 0.5 to 10 uM incubated for 12 hrs by Western blot analysis; assay type: cell-based; summary of the method: as §1
[9] = target: Speckle-type POZ protein (Homo sapiens) (UniProt O43791); test: Binding affinity to recombinant N-terminal GST/His-tagged SPOP (unknown origin) (23 to 337 residues) expressed in Escherichia coli BL21 (DE3) assessed as change in melting temperature at 5 fold compound incubated for 15 mins by nano differential scanning fluorimetry (reference value: -1.9 degreeC)
[10] = Selectivity index, ratio of IC50 for human H1299 to IC50 for human A498 cells
[11] = target: Speckle-type POZ protein (Homo sapiens) (UniProt O43791); test: Binding affinity to recombinant N-terminal GST/His-tagged SPOP (unknown origin) MATH binding domain expressed in Escherichia coli BL21 (DE3) assessed as change in melting temperature at 1 fold compound by SYPRO Orange dye based differential scanning fluorimetry (reference value: -1.7 degreeC)
[12] = target: Speckle-type POZ protein (Homo sapiens) (UniProt O43791); test: Binding affinity to recombinant N-terminal GST/His-tagged SPOP (unknown origin) (23 to 337 residues) expressed in Escherichia coli BL21 (DE3) assessed as change in melting temperature at 1 fold compound incubated for 15 mins by nano differential scanning fluorimetry (reference value: -1.9 degreeC)
[13] = target: Speckle-type POZ protein (Homo sapiens) (UniProt O43791); test: Inhibition of SPOP signalling in human A498 cells assessed as reduction in ERK phosphorylation at 0.5 to 10 uM incubated for 12 hrs by Western blot analysis; assay type: cell-based; summary of the method: as §1

Sequence of Speckle-type POZ protein (Homo sapiens) (O43791 whole entry, the tested form may be a part): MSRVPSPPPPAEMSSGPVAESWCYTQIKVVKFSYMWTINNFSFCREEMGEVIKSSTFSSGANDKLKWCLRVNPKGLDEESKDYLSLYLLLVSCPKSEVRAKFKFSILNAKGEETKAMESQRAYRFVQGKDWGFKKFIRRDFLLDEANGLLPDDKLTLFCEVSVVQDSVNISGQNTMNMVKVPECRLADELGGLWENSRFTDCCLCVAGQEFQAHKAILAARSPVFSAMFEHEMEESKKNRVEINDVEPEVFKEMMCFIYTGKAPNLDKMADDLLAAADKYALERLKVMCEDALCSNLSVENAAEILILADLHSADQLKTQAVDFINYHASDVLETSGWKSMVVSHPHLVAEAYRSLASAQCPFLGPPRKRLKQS
T1 sequence (O43791 whole entry, looked up): as the sequence (O43791 whole entry, the tested form may be a part) above
T1 sequence (P60484 whole entry, looked up): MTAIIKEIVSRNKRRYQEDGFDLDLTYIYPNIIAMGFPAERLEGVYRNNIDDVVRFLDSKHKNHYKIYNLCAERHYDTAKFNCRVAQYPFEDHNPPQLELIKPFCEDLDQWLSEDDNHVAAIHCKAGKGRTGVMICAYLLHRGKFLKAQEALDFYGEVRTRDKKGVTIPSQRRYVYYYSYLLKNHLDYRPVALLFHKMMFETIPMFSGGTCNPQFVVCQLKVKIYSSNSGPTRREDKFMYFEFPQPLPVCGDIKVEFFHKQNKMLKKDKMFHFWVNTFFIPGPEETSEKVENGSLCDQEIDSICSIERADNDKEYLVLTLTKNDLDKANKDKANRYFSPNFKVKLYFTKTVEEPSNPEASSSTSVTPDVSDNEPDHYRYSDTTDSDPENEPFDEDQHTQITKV

inhibition [1]: Active
inhibition [2]: Active
inhibition [3]: Dose-dependent effect
solubility [4]: > 90 µM
inhibition [5]: Active
inhibition [7]: inactive
inhibition [8]: Active
ΔTm [9]: 2.1 °C
ΔTm [11]: 2.7 °C
ΔTm [12]: 2.1 °C
inhibition [13]: Active
Compound: Cc1cccn2c(=O)c3cc(C(=O)NCCN4CCN(C)CC4)c(=N)n(CCc4cccs4)c3nc12
IC50 (U-251): 10.2 µM
IC50 (HK-2): > 30 µM
IC50 (A498): 2.1 µM
inhibition [6]: Active
Ratio IC50 [10]: >5
